Data published in PubChem BioAssay.
Records with an inconclusive call do not appear.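 How the source made its calls, unless noted: active means RAM network inhibition above 8.4% in each of two replicates, 3 SD over the compound average; inconclusive means above 8.4% inhibition in only one replicate; inactive means 8.4% inhibition or less in each replicate.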

Experiments:
[1] = OD615 S. cerevisiae growth inhibition, permissive medium, pilot counter-assay, permissive growth control for S. cerevisiae lifespan shortening project (AID 705;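 active means growth inhibition above 25% in both replicates, a cutoff set 3 SD above the mean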); settings: OD615, 24 h, at 10 µM, active compounds read high
Summary of the method: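 System – S. cerevisiae with engineered DeaD lifespan system · Buffer or medium – SC raffinose/galactose permissive medium · Schedule – cells pre-grown 4 h, then 24 h compound exposure, 30 °C humidified · Technique – culture turbidity as optical density at 615 nm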

[2] = Restrictive medium S. cerevisiae growth inhibition, OD615, pilot screen of yeast lifespan reduction project, restrictive growth control (AID 706;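 active means growth inhibition above a set limit, 3 SD over mean compound inhibition, in both replicates, cut at about 43% in these data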;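 further: modified DeaD lifespan yeast strain shifted to restrictive glucose medium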); settings: OD615, 48 h, at 10 µM, active compounds read high
Summary of the method: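 Material: engineered S. cerevisiae DeaD strain / Medium: glucose-based CSMM-D restrictive medium / Compound: single dose of 10 µM compound final, 0.25% DMSO / Timing: 4 h pre-incubation, 48 h exposure at 30 °C / Technique: OD615 absorbance reading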

[3] = viability gain of MRP-1-high H69AR cells under doxorubicin, pilot screen, MRP-1 activator project, CellTiter-Glo, duplicate (AID 807;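 active means viability increase at or above a cutoff of the median across tested compounds plus 3 SD, cut at about 8.5% in these data, passing the limit was not always enough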;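 further: compound pretreatment 18-22 h then 72 h combined with doxorubicin; 0% = doxorubicin alone and 100% = vehicle without doxorubicin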); settings: H69AR viability with doxorubicin, CellTiter-Glo luminescence; at 10 µM; active compounds read high
[4] = growth suppression of beta-catenin knockout HCT116, pilot screen, human colon tumor cells (AID 823;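 active means cell viability at or below a set limit in both duplicate runs, the limit being the all-compound median minus 4 SD, cut at about 23% in these data, passing the limit was not always enough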;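 further: 0% = wells killed by 20 µM Hyamine and 100% = untreated DMSO cell wells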); settings: CellTiter-Glo, 60 h, at 10 µM, active compounds read low
[5] = growth suppression of PTEN-deleted HCT116, pilot screen, cell-based, HCT116 clonal line, CellTiter-Glo (AID 824;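 active means viability at or below 27.92% in each of two runs, the all-compound median minus 4 SD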;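 further: 0% = 20 µM Hyamine control and 100% = vehicle cell control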); settings: 60 h, at 10 µM, active compounds read low
[6] = inhibitors of the yeast RAM network, pilot screen, dse1pr::URA3 reporter, 5-FOA selection (AID 869;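 active means inhibition over a set limit, the all-compound mean plus 3 SD, in both replicate runs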;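 further: 0% = DMSO wells with no growth and 100% = 10 µM 1-NA-PP1 with full growth; RAM network block rescues cells from 5-FOA so hits raise OD615 growth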); settings: S. cerevisiae dse1pr::URA3 5-FOA growth, OD615, 2 d; at 10 µM; active compounds read high; strain carries analog-sensitive mutant Cbk1 kinase
[7] = RAM signaling pathway blockade in yeast – S. cerevisiae, Pdr1DBD-CYC8 efflux-inhibited sensitized strain, primary screen (AID 1298);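 further: 0% = DMSO untreated cells without growth and 100% = 10 µM 1-NA-PP1 full growth; higher means more yeast growth rescued from 5-FOA killing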; settings: S. cerevisiae cbk1-as DSE1-URA3 strain, 5-FOA growth OD615, 2 d; at 50 µM; active compounds read high

CN(C(=O)c1cnc2n(c1=O)CCS2)C1CCCCC1
inactive: growth inhibition [1] -9.04% | growth inhibition [2] -5.85% | viability increase [3] -0.01% | viability [4] 105% | viability [5] 110% | inhibition [6] 1.5% | RAM network inhibition [7] 3.96%

COc1ccccc1NC(=O)c1cccc(S(=O)(=O)N2CCOCC2)c1
inactive: growth inhibition [1] 7.87% | growth inhibition [2] 0.14% | viability increase [3] -0.79% | viability [4] 103% | viability [5] 96.7% | inhibition [6] 2.99% | RAM network inhibition [7] 0.68%

CCOC(=O)c1ccc(Nc2ccc(-c3ccc(OC)c(OC)c3)nn2)cc1
inactive: growth inhibition [1] -6.25% | growth inhibition [2] -20% | viability increase [3] -5.24% | viability [4] 80.8% | viability [5] 77.2% | inhibition [6] 2.08% | RAM network inhibition [7] 3.37%

Nc1nonc1-n1nncc1-c1ccccc1
inactive: growth inhibition [1] -8.35% | growth inhibition [2] -13.6% | viability increase [3] -1.04% | viability [4] 92.4% | viability [5] 96.7% | inhibition [6] 1.67% | RAM network inhibition [7] 1.25%

CC(C)(C)n1nc2c(c1NC(=O)c1ccccc1F)CS(=O)C2 (stereo not drawn)
inactive: growth inhibition [1] 1.35% | growth inhibition [2] 0.655% | viability increase [3] 0.62% | viability [4] 101% | viability [5] 101% | inhibition [6] 1.66% | RAM network inhibition [7] 1.67%

CCOC(=O)NCCc1ccc(OC)cc1
inactive: growth inhibition [1] -4.17% | growth inhibition [2] 5.72% | viability increase [3] 1.36% | viability [4] 99.9% | viability [5] 95.8% | inhibition [6] 1.83% | RAM network inhibition [7] 0.56%

Cc1nc2c3ccccc3n(CC(=O)c3ccc(F)cc3)c(=O)n2n1
inactive: growth inhibition [1] -13.8% | growth inhibition [2] -4.75% | viability increase [3] -2.79% | viability [4] 96.8% | viability [5] 94.7% | inhibition [6] 3.38% | RAM network inhibition [7] 3.78%

CCNc1nc(OCCNS(=O)(=O)c2cc(C)ccc2C)nc(N(C)C)n1
inactive: growth inhibition [1] -7.45% | growth inhibition [2] -11.1% | viability increase [3] -0.92% | viability [4] 78.7% | viability [5] 78.8% | inhibition [6] 0.025% | RAM network inhibition [7] -0.63%

CCC(C)Nc1ncnc2c1cnn2Cc1ccc(Cl)cc1 (stereo not drawn)
inactive: growth inhibition [1] -13.7% | growth inhibition [2] -18.8% | viability increase [3] 6.18% | viability [4] 85.5% | viability [5] 86.7% | inhibition [6] -0.295% | RAM network inhibition [7] 2.14%

CCN(C(=O)COC(=O)C(Cc1ccccc1)N1C(=O)c2ccccc2C1=O)C1CCS(=O)(=O)C1 (stereo not drawn)
inactive: growth inhibition [1] -4.4% | growth inhibition [2] -18.5% | viability increase [3] 0.46% | viability [4] 97.4% | viability [5] 99.5% | inhibition [6] 0.495% | RAM network inhibition [7] 2.8%

Cc1ccc2c(c1)N(CCCC(=O)NCCCN1CCCC1=O)C(=O)CO2
inactive: growth inhibition [1] -11.1% | growth inhibition [2] -13.3% | viability increase [3] -2.09% | viability [4] 98.2% | viability [5] 94% | inhibition [6] 1.64% | RAM network inhibition [7] 1.27%

CCOc1ccc(NC2c3ccccc3C(=O)N2c2ccc(Cl)cn2)cc1 (stereo not drawn)
inactive: growth inhibition [1] -14% | growth inhibition [2] -15.6% | viability increase [3] -1.1% | viability [4] 94.2% | viability [5] 94.6% | inhibition [6] 3.93% | RAM network inhibition [7] 3.42%

CCCC(=O)NC(C)c1nc2ccccc2n1C (stereo not drawn)
inactive: growth inhibition [1] -18.7% | growth inhibition [2] -2.34% | viability increase [3] 2.12% | viability [4] 101% | viability [5] 102% | inhibition [6] 1.45% | RAM network inhibition [7] 1.79%

Cn1c(=O)c2cc(S(=O)(=O)NC(C(=O)N3CCCCCC3)c3ccccc3)ccc2n(C)c1=O (stereo not drawn)
inactive: growth inhibition [1] -16.6% | growth inhibition [2] -23.3% | viability increase [3] -1.22% | viability [4] 104% | viability [5] 89.1% | inhibition [6] 0.175% | RAM network inhibition [7] 2.61%

COc1ccc(C2C(C(N)=O)=C(C)Nc3nc(-c4ccccc4)nn32)cc1OC (stereo not drawn)
inactive: growth inhibition [1] -4.7% | growth inhibition [2] -8.15% | viability increase [3] -1.13% | viability [4] 95.3% | viability [5] 95.2% | inhibition [6] 0.78% | RAM network inhibition [7] -0.68%

CC12CCC(C(=O)N3CCCc4ccccc43)(CC1=O)C2(C)C (stereo not drawn)
inactive: growth inhibition [1] -15% | growth inhibition [2] -2.7% | viability increase [3] -0.39% | viability [4] 83.6% | viability [5] 87.6% | inhibition [6] 0.94% | RAM network inhibition [7] 0.93%

Cc1ccc(S(=O)(=O)N2C3C=CC(C3)C2C(=O)O)cc1 (stereo not drawn)
inactive: growth inhibition [1] 3.23% | growth inhibition [2] -3.31% | viability increase [3] -0.3% | viability [4] 94.3% | viability [5] 99.9% | inhibition [6] 0.08% | RAM network inhibition [7] 1.2%

CCOC(=O)c1nc2ccccc2s1
inactive: growth inhibition [1] -4.63% | growth inhibition [2] -15.7% | viability increase [3] -2.72% | viability [4] 99.2% | viability [5] 97.4% | inhibition [6] 1.02% | RAM network inhibition [7] 1.61%

CCN1C(=O)c2ccccc2S(=O)c2ccc(C(=O)N3CCN(C(=O)c4ccco4)CC3)cc21 (stereo not drawn)
inactive: growth inhibition [1] -1.51% | growth inhibition [2] 7.19% | viability increase [3] -2.16% | viability [4] 101% | viability [5] 92.5% | inhibition [6] 1.33% | RAM network inhibition [7] 7.96%

CCOC(=O)COc1ccc2cc(C(=O)OCC)c(=O)oc2c1
inactive: growth inhibition [1] -4.38% | growth inhibition [2] -13.8% | viability increase [3] -0.91% | viability [4] 103% | viability [5] 96.2% | inhibition [6] 1.7% | RAM network inhibition [7] 2%

COC(=O)c1ccc(-c2nc(-c3cccs3)no2)cc1
inactive: growth inhibition [1] 11.1% | growth inhibition [2] 10.5% | viability increase [3] -5.21% | viability [4] 84.1% | viability [5] 76.7% | inhibition [6] 2.32% | RAM network inhibition [7] 0.79%

O=C(Cn1cnc2c(cnn2-c2ccc(Cl)cc2)c1=O)NC1CCCCC1
inactive: growth inhibition [1] -1.74% | growth inhibition [2] 6.22% | viability increase [3] -3.89% | viability [4] 91.3% | viability [5] 91.7% | inhibition [6] 3.79% | RAM network inhibition [7] 2.4%

O=C(Nc1ccc(Br)cc1F)C1CCN(c2nnc(-n3cccc3)s2)CC1
inactive: growth inhibition [1] 2.32% | growth inhibition [2] -4.69% | viability increase [3] 0.53% | viability [4] 97.8% | viability [5] 99.8% | inhibition [6] 3.21% | RAM network inhibition [7] 0.36%

O=C(C1CC1)N1CCCN(C(=O)C2CC2)CC1
inactive: growth inhibition [1] 2.42% | growth inhibition [2] -1.38% | viability increase [3] -1.86% | viability [4] 98.8% | viability [5] 97.1% | inhibition [6] 2.03% | RAM network inhibition [7] 4.69%
